Results: ChEMBL document CHEMBL3784969, “Pharmacokinetics of flutamide in patients with renal insufficiency” (Br J Clin Pharmacol, 1999)

Columns and labels:
[1] = Plasma protein binding in healthy geriatric volunteer by equilibrium dialysis method; assay type: ADME, cell-free; details: human, read-out: PPB
[2] = AUC (0 to 24 hrs) in patient (3 patients) with renal insufficiency at 250 mg, po administered as single dose by gas chromatography; assay type: ADME, organism-based; set-up: time < 24 hr, dose 250 mg, route oral; details: human, in vivo
[3] = Tmax in patient (6 patients) with renal insufficiency at 250 mg, po administered as single dose by gas chromatography; assay type: ADME, organism-based; details: human, in vivo
Procedure, shortened: (§1)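 Males grouped by 24 h CLcr normalised to body surface area (>80, 50–80, 30–49, 5–29 ml min−1 1.73 m−2), fasted 10 h pre-dose and 4 h post-dose, given a single oral 250 mg flutamide dose. Plasma sampled 0–96 h; urine collected in blocks to 96 h. Flutamide and hydroxyflutamide measured by GC with electron-capture detection. Renal CL = Ae(0,96 h)/AUC(0,96 h); t1/2 = 0.693/λz.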

[4] = Drug excretion in urine of patient (3 patients) with renal insufficiency at 250 mg, po administered as single dose by gas chromatography; assay type: ADME, organism-based; details: human, in vivo; procedure, shortened: as §1
[5] = Cmax in patient (3 patients) with renal insufficiency at 250 mg, po administered as single dose by gas chromatography; assay type: ADME, organism-based; set-up: dose 250 mg, route oral; details: human, in vivo
Homo sapiens [6] = test: Final time point in terminal phase in patient (4 patients) with renal insufficiency at 250 mg, po administered as single dose by gas chromatography; assay type: ADME, organism-based; details: in vivo; procedure, shortened: as §1
[7] = Drug recovery in dialysate of patient (6 patients) with renal insufficiency at 250 mg, po administered as single dose 4 hrs prior to hemodialysis treatment measured during dialysis treatment by gas chromatography; assay type: ADME, organism-based; details: human, in vivo
Procedure, shortened: (§2)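 Group V haemodialysis males (CLcr <5 ml min−1 1.73 m−2). Single oral 250 mg flutamide (two 125 mg capsules) right after HD; after 14-day washout, same dose 4 h before HD lasting 2–4 h. Venous samples to 48 h, arterial/venous during HD, dialysate in hourly blocks. GC with 63Ni electron-capture detection. CL(HD) = dialysate Ae(HD)/arterial AUC(HD); renal CL = Ae(0,48)/AUC(0,48 h).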

Homo sapiens [8] = test: Cmax in patient (4 patients) with renal insufficiency assessed as hydroxy flutamide at 250 mg, po administered as single dose by gas chromatography; assay type: ADME, organism-based; set-up: dose 250 mg, route oral; details: in vivo
[9] = Half life in patient with renal insufficiency at 250 mg, po administered first dose followed by 14 days wash out period and administered second dose 4 hrs prior to hemodialysis day measured during hemodialysis treatment by gas chromatography; assay type: ADME, organism-based; details: human, in vivo; procedure, shortened: as §2
[10] = Drug excretion in urine of patient (6 patients) with renal insufficiency assessed as hydroxy flutamide at 250 mg, po administered as single dose 4 hrs prior to hemodialysis treatment measured at starting time of dialysis and post dialysis treatment by gas chromatography; assay type: ADME, organism-based; details: human, in vivo; procedure, shortened: as §2
Homo sapiens [11] = test: AUC (0 to 96 hrs) in patient (6 patients) with renal insufficiency at 250 mg, po assessed as hydroxy flutamide administered as single dose by gas chromatography; assay type: ADME, organism-based; set-up: dose 250 mg, time < 96 hr, route oral; details: in vivo
Homo sapiens [12] = test: AUC (0 to infinity) in patient (4 patients) with renal insufficiency at 250 mg, po assessed as hydroxy flutamide administered as single dose by gas chromatography; assay type: ADME, organism-based; set-up: dose 250 mg, time infinity, route oral; details: in vivo
Homo sapiens [13] = test: AUC (0 to 24 hrs) in patient (4 patients) with renal insufficiency assessed as hydroxy flutamide at 250 mg, po administered as single dose by gas chromatography; assay type: ADME, organism-based; set-up: dose 250 mg, time < 24 hr, route oral; details: in vivo
[14] = AUClast in patient (6 patients) with renal insufficiency at 250 mg, po administered as single dose 4 hrs prior to hemodialysis treatment measured at starting time of dialysis and post dialysis treatment by gas chromatography; assay type: ADME, organism-based; set-up: dose 250 mg, route oral, time 0 - last; details: human, in vivo
Homo sapiens [15] = test: Terminal half life in patient (6 patients) with renal insufficiency assessed as hydroxy flutamide at 250 mg, po administered as single dose 4 hrs prior to hemodialysis treatment measured at starting time of dialysis and post dialysis treatment by gas chromatography; assay type: ADME, organism-based; details: in vivo; procedure, shortened: as §2
Homo sapiens [16] = test: Terminal half life in patient (7 patients) with renal insufficiency assessed as hydroxy flutamide at 250 mg, po administered as single dose by gas chromatography; assay type: ADME, organism-based; details: in vivo; procedure, shortened: as §1
Homo sapiens [17] = test: AUC (0 to 24 hrs) in patient (6 patients) with renal insufficiency assessed as hydroxy flutamide at 250 mg, po administered as single dose by gas chromatography; assay type: ADME, organism-based; set-up: time < 24 hr, dose 250 mg, route oral; details: in vivo
Homo sapiens [18] = test: AUC (0 to 24 hrs) in patient (7 patients) with renal insufficiency assessed as hydroxy flutamide at 250 mg, po administered as single dose by gas chromatography; assay type: ADME, organism-based; set-up: dose 250 mg, time < 24 hr, route oral; details: in vivo
Homo sapiens [19] = test: Final time point in terminal phase in patient (7 patients) with renal insufficiency at 250 mg, po administered as single dose by gas chromatography; assay type: ADME, organism-based; details: in vivo; procedure, shortened: as §1
Homo sapiens [20] = test: Terminal half life in patient (4 patients) with renal insufficiency assessed as hydroxy flutamide at 250 mg, po administered as single dose by gas chromatography; assay type: ADME, organism-based; details: in vivo; procedure, shortened: as §1
Homo sapiens [21] = test: Tmax in patient (6 patients) with renal insufficiency assessed as hydroxy flutamide at 250 mg, po administered as single dose by gas chromatography; assay type: ADME, organism-based; details: in vivo; procedure, shortened: as §1
[22] = Drug excretion in urine of patient (7 patients) with renal insufficiency at 250 mg, po administered as single dose by gas chromatography; assay type: ADME, organism-based; details: human, in vivo; procedure, shortened: as §1
[23] = AUC (0 to 24 hrs) in patient (6 patients) with renal insufficiency at 250 mg, po administered as single dose by gas chromatography; assay type: ADME, organism-based; set-up: dose 250 mg, time < 24 hr, route oral; details: human, in vivo
[24] = Drug excretion in urine of patient (6 patients) with renal insufficiency assessed as hydroxy flutamide at 250 mg, po administered as single dose by gas chromatography; assay type: ADME, organism-based; details: human, in vivo; procedure, shortened: as §1
Homo sapiens [25] = test: AUC (0 to infinity) in patient (7 patients) with renal insufficiency at 250 mg, po assessed as hydroxy flutamide administered as single dose by gas chromatography; assay type: ADME, organism-based; set-up: dose 250 mg, route oral, time infinity; details: in vivo
[26] = Cmax in patient (4 patients) with renal insufficiency at 250 mg, po administered as single dose by gas chromatography; assay type: ADME, organism-based; set-up: dose 250 mg, route oral; details: human, in vivo
Homo sapiens [27] = test: AUC (0 to 24 hrs) in patient (3 patients) with renal insufficiency assessed as hydroxy flutamide at 250 mg, po administered as single dose by gas chromatography; assay type: ADME, organism-based; set-up: dose 250 mg, time < 24 hr, route oral; details: in vivo
Homo sapiens [28] = test: AUClast in patient (3 patients) with renal insufficiency at 250 mg, po assessed as hydroxy flutamide administered as single dose by gas chromatography; assay type: ADME, organism-based; set-up: dose 250 mg, time 0 - last, route oral; details: in vivo
Homo sapiens [29] = test: Final time point in terminal phase in patient (6 patients) with renal insufficiency assessed as hydroxy flutamide at 250 mg, po administered as single dose 4 hrs prior to hemodialysis treatment measured at starting time of dialysis and post dialysis treatment by gas chromatography; assay type: ADME, organism-based; details: in vivo; procedure, shortened: as §2
Homo sapiens [30] = test: Terminal half life in patient (6 patients) with renal insufficiency assessed as hydroxy flutamide at 250 mg, po administered as single dose by gas chromatography; assay type: ADME, organism-based; details: in vivo; procedure, shortened: as §1
[31] = Tmax in patient (7 patients) with renal insufficiency at 250 mg, po administered as single dose by gas chromatography; assay type: ADME, organism-based; details: human, in vivo; procedure, shortened: as §1
[32] = AUClast in patient (4 patients) with renal insufficiency at 250 mg, po administered as single dose by gas chromatography; assay type: ADME, organism-based; set-up: dose 250 mg, time 0 - last, route oral; details: human, in vivo
Homo sapiens [33] = test: AUC (0 to 96 hrs) in patient (7 patients) with renal insufficiency at 250 mg, po assessed as hydroxy flutamide administered as single dose by gas chromatography; assay type: ADME, organism-based; set-up: time < 96 hr, dose 250 mg, route oral; details: in vivo
[34] = Drug excretion in urine of patient (6 patients) with renal insufficiency at 250 mg, po administered as single dose by gas chromatography; assay type: ADME, organism-based; details: human, in vivo; procedure, shortened: as §1
Homo sapiens [35] = test: Cmax in patient (6 patients) with renal insufficiency assessed as hydroxy flutamide at 250 mg, po administered as single dose by gas chromatography; assay type: ADME, organism-based; set-up: dose 250 mg, route oral; details: in vivo

Q: Which results are given for CC(C)C(=O)Nc1ccc([N+](=O)[O-])c(C(F)(F)F)c1 [FLUTAMIDE]?
A: fraction unbound [1]: < 0.06; AUC(0-t) at 24 h [2]: 98 ng·h/mL; Tmax [3]: 1.4 h; Drug excretion [4]: 14 µg; Cmax [5]: 41 ng/mL; Time (Homo sapiens [6]): 5 h; Drug recovery [7]: 0 mg; Cmax (Homo sapiens [8]): 874 ng/mL; half-life [9]: 4.3 h; Drug excretion [10]: 5 µg; AUC (Homo sapiens [11]): 5527 ng·h/mL; AUC (Homo sapiens [12]): 6499 ng·h/mL; AUC (Homo sapiens [13]): 5821 ng·h/mL; AUC(0-t) at 4 h [14]: 179 ng·h/mL; beta t1/2 (Homo sapiens [15]): 8 h; beta t1/2 (Homo sapiens [16]): 7.1 h; AUC (Homo sapiens [17]): 5132 ng·h/mL; AUC (Homo sapiens [18]): 4663 ng·h/mL; Time (Homo sapiens [19]): 3.6 h; beta t1/2 (Homo sapiens [20]): 9 h; Tmax (Homo sapiens [21]): 1.9 h; Drug excretion [22]: 39 µg; AUC(0-t) at 24 h [23]: 96.4 ng·h/mL; Drug excretion [24]: 118.3 µg; AUC (Homo sapiens [25]): 4993 ng·h/mL; Cmax [26]: 44 ng/mL; AUC (Homo sapiens [27]): 6166 ng·h/mL; AUClast (Homo sapiens [28]): 6843 ng·h/mL; Time (Homo sapiens [29]): 43 h; beta t1/2 (Homo sapiens [30]): 7.3 h; Tmax [31]: 1.7 h; AUC(0-t) [32]: 79 ng·h/mL; AUC (Homo sapiens [33]): 4993 ng·h/mL; Drug excretion [34]: 24.4 µg; Cmax (Homo sapiens [35]): 1070 ng/mL
